ChEMBL document CHEMBL1155616, “Ancistroealaines A and B, two new bioactive naphthylisoquinolines, and related naphthoic acids from Ancistrocladus ealaensis” (J Nat Prod, 2000)
Converted amounts (≈) assume the structure as drawn.

What was measured:
[1] = Cytotoxicity against mouse peritoneal macrophages; format: cell-based, Macrophage; settings: read-out: MIC
[2] = Cytotoxicity against rat L6 cells after 4 days; format: cell-based; settings: read-out: MIC
How it was run: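 Uninfected L-6 myoblasts were run in the same format as the T. cruzi assay: RPMI 1640 with 10% FBS and 2 mM L-glutamine, same serial drug dilution, 37 °C, 5% CO₂. The MIC was judged microscopically after 4 days.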

Plasmodium falciparum [3] = experiment: Antiplasmodial activity against Plasmodium falciparum NF54 in human erythrocytes by [3H]hypoxanthine uptake; format: functional, organism-based; settings: NF54, 72 h
How it was run: (§1)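 [³H]hypoxanthine incorporation assay, modified. Infected human red cells were exposed to serial drug dilutions for 48 h at 37 °C under reduced O₂ and raised CO₂. [³H]hypoxanthine was then added and incubation continued for 24 h. Cells were harvested on glass-fibre filters and counted by liquid scintillation. IC50 was taken from the sigmoidal inhibition curve. Runs were in duplicate and repeated at least once.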

Leishmania donovani = experiment: Antileishmanial activity against Leishmania donovani MHOM-ET-67/L82 amastigotes in mouse peritoneal macrophages; format: functional, organism-based
How it was run: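 Mouse peritoneal macrophages in RPMI 1640 with 10% heat-inactivated FBS were infected after 24 h with amastigotes at 3:1 (parasite:macrophage). Free parasites were removed at 4 h. Drug was added the next day and cells incubated for 96 h at 37 °C in 5% CO₂. Slides were MeOH-fixed and Giemsa-stained, and the infected/noninfected ratio counted microscopically as % of control. IC50 was obtained by linear regression.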

Plasmodium falciparum [4] = experiment: Antiplasmodial activity against Plasmodium falciparum K1 in human erythrocytes by [3H]hypoxanthine uptake; format: functional, organism-based; settings: K1, 72 h; how it was run: as §1
Trypanosoma cruzi = experiment: Antitrypanosomal activity against galactosidase gene containing Trypanosoma cruzi Tulahuen C2C4 trypomastigotes in rat L6 cells after 4 days; format: functional, organism-based; settings: Tulahuen C2C4, L6, 96 h
How it was run: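 L-6 myoblasts were seeded at 2000 cells/well in RPMI 1640 with 10% FBS and 2 mM L-glutamine. After 24 h, 5000 trypomastigotes were added with serial drug dilutions. Plates were kept at 37 °C in 5% CO₂ for 4 days. CPRG/Nonidet substrate was added and colour read at 540 nm after 2–4 h. IC50 was taken from the sigmoidal inhibition curve.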

[5] = system: Trypanosoma brucei rhodesiense; experiment: Antitrypanosomal activity against Trypanosoma brucei rhodesiense STIB900 by Alamar blue assay; format: functional, organism-based
How it was run: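 Bloodstream parasites were grown in Minimum Essential Medium with 2-mercaptoethanol and 15% heat-inactivated horse serum, with serial drug dilutions, for 72 h at 37 °C in 5% CO₂. Alamar Blue was then added for 2–4 h more, and fluorescence read at excitation 530 nm and emission 590 nm. Signal was expressed as % of control to give IC50.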

IC50 (Plasmodium falciparum [3]) [µg/mL] | IC50 (Leishmania donovani) [µg/mL] | IC50 (Plasmodium falciparum [4]) [µg/mL] | IC50 (Trypanosoma cruzi) [µg/mL] | IC50 [5] [µg/mL] | Compound | MCC [1] [µg/mL] | MCC at 96 h [2] [µg/mL]
4 (≈ 9.53 µM) | 4.1 (≈ 9.77 µM) | 1.2 (≈ 2.86 µM) | 2.35 (≈ 5.6 µM) | 3.46 (≈ 8.25 µM) | COc1cc(OC)c(-c2ccc(OC)c3c(OC)cc(C)cc23)c2c1C(C)=N[C@@H](C)C2 [ANCISTROEALAINE A] | > 30 | > 90
0.79 (≈ 1.94 µM) | 10 (≈ 24.5 µM) | 0.52 (≈ 1.28 µM) | 17.6 (≈ 43.2 µM) | 2.03 (≈ 4.98 µM) | COc1cc(OC)c2c(c1-c1ccc(O)c3c(OC)cc(C)cc13)C[C@H](C)N[C@H]2C [ANCISTROEALAINE B] | > 30 | 90
 |  |  | 0.3 (≈ 1.15 µM) |  | O=C(Cn1ccnc1[N+](=O)[O-])NCc1ccccc1 [BENZNIDAZOLE] |  | 

Compound | IC50 (Plasmodium falciparum [3]) [µg/mL] | IC50 (Leishmania donovani) [µg/mL] | IC50 (Plasmodium falciparum [4]) [µg/mL] | IC50 (Trypanosoma cruzi) [µg/mL] | IC50 [5] [µg/mL] | MCC [1] [µg/mL] | MCC at 96 h [2] [µg/mL]
Nc1nc(N)nc(Nc2ccc([As]3SCC(CO)S3)cc2)n1 (stereo unspecified) [MELARSOPROL] |  |  |  |  | 0.0063 |  | 
